Test results: ChEMBL document CHEMBL3861972, “Actinomadurol, an Antibacterial Norditerpenoid from a Rare Actinomycete, Actinomadura sp. KC 191” (J Nat Prod, 2016)
Converted amounts (≈) assume the structure as drawn.

Tests used:
Escherichia coli = experiment: Antibacterial activity against Escherichia coli ATCC 25922 after 24 hrs by serial two fold dilution method; format: functional; settings: ATCC 25922, 24 h
How it was run: (§1)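 Broth microdilution MIC. Bacteria grown overnight in LB broth at 37 °C, harvested by centrifugation and washed twice in sterile distilled water. Compound DMSO stocks were diluted in Standard method broth to give serial 2-fold dilutions from 100 to […] μg/mL. About 10^5 cfu/mL of test bacteria were added per well, and plates were incubated 24 h at 37 °C.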

Kocuria rhizophila = experiment: Antibacterial activity against Kocuria rhizophila NBRC 12708 after 24 hrs by serial two fold dilution method; format: functional; settings: NBRC 12708, 24 h; how it was run: as §1
Staphylococcus aureus = experiment: Antibacterial activity against Staphylococcus aureus ATCC 6538p after 24 hrs by serial two fold dilution method; format: functional; how it was run: as §1
[1] = Antibacterial activity against Salmonella enterica ATCC 14028 after 24 hrs by serial two fold dilution method; format: functional; settings: ATCC 14028, 24 h; how it was run: as §1
Bacillus spizizenii = experiment: Antibacterial activity against Bacillus subtilis ATCC 6633 after 24 hrs by serial two fold dilution method; format: functional; settings: ATCC 6633, 24 h; how it was run: as §1
Proteus hauseri = experiment: Antibacterial activity against Proteus hauseri NBRC 3851 after 24 hrs by serial two fold dilution method; format: functional; settings: NBRC 3851, 24 h; how it was run: as §1
[2] = Antifungal activity against Trichophyton rubrum; format: functional
[3] = Growth inhibition of human MDA-MB-231 cells; format: functional, cell-based
[4] = Growth inhibition of human SNU638 cells; format: functional, cell-based; settings: SNU-638
[5] = Antifungal activity against Trichophyton mentagrophytes; format: functional
[6] = Growth inhibition of human K562 cells; format: functional, cell-based
Candida albicans = experiment: Antifungal activity against Candida albicans; format: functional
[7] = Growth inhibition of human SKHEP1 cells; format: functional, cell-based; settings: SK-HEP1
[8] = Growth inhibition of human A549 cells; format: functional, cell-based
[9] = Growth inhibition of human HCT116 cells; format: functional, cell-based; settings: HCT-116
Aspergillus fumigatus = experiment: Antifungal activity against Aspergillus fumigatus; format: functional

SMILES	MIC (Escherichia coli)	MIC (Kocuria rhizophila)	MIC (Staphylococcus aureus)	MIC [1]	MIC (Bacillus spizizenii)	MIC (Proteus hauseri)	MIC [2]	IC50 [3]	IC50 [4]	MIC [5]	IC50 [6]	MIC (Candida albicans)	IC50 [7]	IC50 [8]	IC50 [9]	MIC (Aspergillus fumigatus)
CC1(C)S[C@@H]2[C@H](NC(=O)[C@H](N)c3ccccc3)C(=O)N2[C@H]1C(=O)O [AMPICILLIN]	6.25 µg/mL (≈ 17.9 µM)	0.79 µg/mL (≈ 2.26 µM)	3.12 µg/mL (≈ 8.93 µM)	3.12 µg/mL (≈ 8.93 µM)	1.56 µg/mL (≈ 4.46 µM)	1.56 µg/mL (≈ 4.46 µM)										
C=C[C@]1(C)CCC2=C(C1)[C@H](O)C[C@H]1C(CO)=CC(=O)[C@@H](O)[C@]21C	> 100 µg/mL	0.39 µg/mL (≈ 1.22 µM)	0.78 µg/mL (≈ 2.45 µM)	3.12 µg/mL (≈ 9.8 µM)	1.56 µg/mL (≈ 4.9 µM)	0.78 µg/mL (≈ 2.45 µM)	> 100 µg/mL	> 100 µg/mL	> 100 µg/mL	> 100 µg/mL	> 100 µg/mL	> 100 µg/mL	> 100 µg/mL	> 100 µg/mL	> 100 µg/mL	> 100 µg/mL
C=C[C@]1(C)CCC2=C(C1)C(=O)C[C@H]1C(CO)=CC(=O)[C@@H](O)[C@]21C	> 100 µg/mL	> 100 µg/mL	> 100 µg/mL	> 100 µg/mL	> 100 µg/mL	> 100 µg/mL	> 100 µg/mL	> 100 µg/mL	> 100 µg/mL	> 100 µg/mL	> 100 µg/mL	> 100 µg/mL	> 100 µg/mL	> 100 µg/mL	> 100 µg/mL	> 100 µg/mL
